Casp6 inh: blocks human caspase-6 cleavage activity; P55212; hit rate 0.53% among 350,000; AID 686996; purified caspase-6, Z-VEID-R110 cleavage fluorescence; inhibition, % at 12.5 µM;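 active means mean inhibition across replicates at least about 35%, with every replicate also reaching that limit, limit read from the data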;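 further: 0% = median of neutral control wells and 100% = no fluorescence left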
Target sequence (P55212 24-179 limits assumed): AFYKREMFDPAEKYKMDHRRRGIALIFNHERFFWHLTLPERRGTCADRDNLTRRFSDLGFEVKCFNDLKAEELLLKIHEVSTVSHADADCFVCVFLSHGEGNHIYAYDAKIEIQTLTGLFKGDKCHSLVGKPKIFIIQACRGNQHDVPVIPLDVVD
Target sequence (P55212 194-293 limits assumed): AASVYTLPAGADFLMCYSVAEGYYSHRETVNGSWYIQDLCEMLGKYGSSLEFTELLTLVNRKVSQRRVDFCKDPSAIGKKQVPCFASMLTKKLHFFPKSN
ASAP1 GAP inh: ASAP1 ArfGAP inhibition; Q9ULH1; ASAP1-stimulated ARF1 GTP hydrolysis, GDP FP detection; inhibition, % at 16.5 µM; hit rate 0.19% among 360,000; in the data active means inhibition above about 25%;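 further: 0% = vehicle with enzyme and substrate and 100% = no enzyme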
LEDGF integ inh: blocks HIV-1 LEDGF/p75-dependent DNA integration | TR-FRET IN-LEDGF/p75 DNA integration, Eu/Cy5 | inhibition, % at 3.7 µM | hit rate 0.64% among 370,000;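 active means inhibition above the screen-wide mean plus 3 SD, cut at about 13% in these data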;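 further: signal is the Cy5 over europium emission ratio at 671 and 618 nm; 0% = plate median of compound wells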
ARFGAP1 inh: inhibits rat ARF GTPase activating protein 1; Arfgap1-stimulated ARF1 GTP hydrolysis, GDP FP detection; AID 651572; hit rate 0.26% among 360,000; inhibition, % at 16.5 µM;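 active means inhibition above a per-plate limit, mean inhibition of low control wells plus 3 SD, cut at about 25% in these data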;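 further: 0% = DMSO wells with enzyme and 100% = wells lacking Arfgap1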
Target sequence (Q62848 1-136 limits assumed): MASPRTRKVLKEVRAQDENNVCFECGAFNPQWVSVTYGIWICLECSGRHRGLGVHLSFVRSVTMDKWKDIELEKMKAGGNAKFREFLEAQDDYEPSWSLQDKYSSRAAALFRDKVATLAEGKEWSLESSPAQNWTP
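Assay system: purified rat His6-Arfgap1 residues 1-136 (GAP domain); Reagent: human Δ17 ARF1 bound to GTP; Dosing: 16.5 µM single point, 1.26% DMSO; Times: GTP hydrolysis reaction 2 h at 25 °C; Signal: FP, GDP Alexa 633 tracer displaced from anti-GDP antibody, 620/688 nm; Measure: % inhibition from polarization.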
TDP2 inh: TDP2 (human) inhibition, absorbance primary screen; O95551; recombinant TDP2, T5PNP hydrolysis, p-nitrophenol absorbance 415 nm; inhibition, % at 12.8 µM; hit rate 0.34% among 370,000; AID 720702;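 active means inhibition above the mean of all tested compounds plus 3 SD, set per campaign, cut at about 25% in these data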;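 further: 0% = DMSO with enzyme and 100% = buffer with substrate but no TDP2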
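Material: recombinant human TDP2; quantity: TDP2 enzyme at 120 nM final; medium: Tris-HCl pH 7.5 with MgCl2; compound: single concentration, 12.8 µM nominal, with 1% DMSO; incubation: 2 h enzyme incubation at 37 °C; signal: epi absorbance; measure: percent inhibition; benchmarks: high control without enzyme, low control DMSO plus TDP2; repeats: singlicate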
ARFGAP1 confirm: confirmation of rat ARFGAP1 inhibitors; shares compounds with ARFGAP1 inh; ARFGAP1-stimulated ARF1 GTP hydrolysis, GDP tracer FP; inhibition, % at 16.5 µM; hit rate 30% among 890; AID 651608;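 active means average inhibition over triplicates above the hit cutoff set in the earlier primary screen, cut at about 25% in these data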;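 further: 0% = Arfgap1 plus ARF1-GTP with DMSO and 100% = wells lacking Arfgap1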
The depositor's hits bear a star; nt = no result given. Rows were chosen to be rich in hits. Some 1.3% of all compounds tested hit in one or more screens of this group.

SMILES	Casp6 inh	ASAP1 GAP inh	LEDGF integ inh	ARFGAP1 inh	TDP2 inh	ARFGAP1 confirm
CN(C(=O)C(C)(C)C)[C@H]1C[C@H]2c3[nH]c4ccccc4c3CCN2C(=O)[C@H]1CO	4.5	-10.0	3.0	96.3*	-9.1	-2.6
CC(=O)n1nc(-c2cccnc2)nc1NCc1cccs1	-0.5	3.8	-6.7	3.8	-15.4	nt
COc1ccc(NC(=O)COc2ccc3c(c2)CCC3)cc1S(N)(=O)=O	1.9	-0.4	3.2	-8.4	-1.2	nt
NC(=O)Nc1ccc(C(=O)OCC(=O)N(Cc2ccccc2)C2CCS(=O)(=O)C2)cc1 (stereo unspecified)	4.9	-0.1	-1.9	4.9	-1.5	nt
CC1COCC(C)N1C1=C(Cl)C(=O)c2ccccc2C1=O (stereo unspecified)	33.1	17.5	2.1	20.9	22.0	nt
Cc1cccc(C)c1N1C(=O)CC(Sc2ccccc2N)C1=O (stereo unspecified)	1.3	8.6	-6.8	-6.7	-0.9	nt
CCc1cccc(C)c1NC(=O)CSc1nnc(CCCOc2ccc(Cl)cc2Cl)n1C	nt	10.3	-2.6	24.8*	-10.5	8.3
Cc1ccc2nc(SCC(=O)c3ccccc3)nc(=O)n2c1	-2.6	17.7	-1.2	36.5*	6.8	47.1*
CC(C)Oc1ccc(CCC(=O)N/N=C/c2ccc3c(c2)OCO3)cc1	-0.4	0.6	-2.9	31.6*	-12.3	-1.3
O=C(Nc1nc2ccc(SC(F)F)cc2s1)c1ccc(NS(=O)(=O)c2ccc(F)c(F)c2)cc1	-0.2	19.2	2.0	25.9*	-15.7	29.8*
CCOc1ccc(NC(=S)N=Nc2c(O)[nH]c3ccccc23)cc1	10.3	15.7	-12.9	27.0*	-12.5	15.6
O=C(N/N=C/c1ccc(F)cc1)c1cc(-c2ccc3c(c2)OCO3)n[nH]1	3.7	18.8	3.4	9.5	-18.2	nt
CS(=O)(=O)Nc1cccc(C2=NN(S(=O)(=O)c3ccccc3)C(c3ccco3)C2)c1 (stereo unspecified)	0.5	-7.2	1.3	31.9*	3.4	-5.8
COc1ccc(S(=O)(=O)NCC2CCCN(C(=O)C3CCCC3)C2)cc1 (stereo unspecified)	0.7	7.0	-5.3	7.7	1.8	nt
CC=Cc1ccc2n(c1=O)C[C@@H]1[C@@H](CO)[C@H](C(=O)NC3CCC3)[C@H]2N1Cc1cccnc1 (mixture of isomers)	-2.0	nt	nt	nt	nt	nt
COC(=O)[C@@]1(C(C)C)N=C(c2cc(OC)c(OC)c(OC)c2)[C@]2(O1)C(=O)N(Cc1cn(-c3ccccc3)nn1)c1cccc(Cl)c12	nt	nt	-2.3	nt	-10.9	nt
COc1ccc(NC(=O)C(=O)NCCC2CCCCN2S(=O)(=O)c2ccc(F)cc2)cc1 (stereo unspecified)	3.0	14.7	1.5	27.6*	-6.7	3.2
O=C(N/N=C/c1ccc2c(c1)OCO2)c1ccc(NC(=O)c2ccc(F)cc2)cc1	-2.2	16.4	3.4	24.7*	-4.0	14.6
O=C(C[C@@H]1CC[C@@H]2[C@H](COC[C@H](O)CN2C(=O)Nc2ccc(Cl)c(Cl)c2)O1)NCc1ccc(Cl)cc1	-0.2	nt	nt	nt	nt	nt
COc1ccc(O)c(/C=N/NC(=O)c2ccc(CSc3nc(C)cc(C)n3)cc2)c1	0.9	12.7	-13.5	30.1*	-10.3	32.8*
CN1CCN(C(=O)C[C@H]2C[C@@H]3c4cc(NC(=O)NC5CCCC5)ccc4O[C@@H]3[C@H](CO)O2)CC1	-18.9	nt	nt	nt	nt	nt
c1ccc(CCn2cnc3ccccc32)cc1	-6.0	-6.8	-1.2	26.0*	-18.4	8.2
CCN1CCN(C(=O)C2=C(C(=O)O)CCCC2)CC1	nt	0.6	-1.2	0.3	-7.5	nt
CCNC(=O)[C@H]1[C@H](CO)[C@H]2Cn3c(ccc(-c4ccccc4)c3=O)[C@H]2N1C(=O)Cc1cccnc1	-4.1	nt	nt	nt	nt	nt
COc1cc(/C=C2\SC(N)=NC2=O)ccc1OCC(=O)Nc1ccc(C)cc1	nt	19.9	-13.0	45.0*	3.4	72.0*
COc1ccccc1OCC(=O)NCC1CCCN(C(=O)c2ccccc2C(C)=O)C1 (stereo unspecified)	1.6	-6.3	-0.3	27.9*	4.3	-2.6
Cc1ccccc1NC(=O)NCCCN1CCCC1	nt	-1.8	-2.7	25.6*	-2.9	-5.4
CCc1nnc(-n2nc(C)cc2-c2ccccc2)n1N	nt	4.3	-1.7	6.6	5.1	nt
O=C(Nc1ccncc1)c1cn(-c2ccccc2)nc1-c1cccs1	nt	12.0	-0.3	26.5*	-3.1	13.4

Screening results from PubChem BioAssay.
